This is a sample that favours compounds with a hit; in the whole collection about 2.2% have one here.
ABHD4 inh = ABHD4 (mouse) inhibition, primary FP screen. Q8VD66. purified mABHD4, FP-Rh probe fluorescence polarization. inhibition, % at 8.92 µM. 0.54% of 370,000 active. AID 720543;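 active = inhibition exceeding the mean over every tested compound plus 3 SD, cut at about 30% in these data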
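Test system: mouse ABHD4 enzyme, wild type. Reagent: FP-Rh fluorescent activity-based probe, added after compound pre-incubation. Timing: pre-incubation 45 min, probe exposure 60 min, at 25 °C. Technique: FP readout, ex 525 nm / em 598 nm. Benchmarks: high control S159A mutant with DMSO, low control median of compound wells.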
HTRA1 inhibitor = inhibitors of human serine peptidase HTRA1 | 0.5% of 340,000 active | inhibition, % at 5.96 µM | Q92743 | recombinant HTRA1, FP-rhodamine activity-based probe, fluorescence polarization; in the data active = inhibition above about 36%
TDP2 absorb = TDP2 (human) inhibition, absorbance primary screen. O95551. recombinant TDP2, T5PNP hydrolysis, p-nitrophenol absorbance 415 nm. inhibition, % at 12.8 µM. 0.34% of 370,000 active. AID 720702;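 active = inhibition above the mean of all tested compounds plus 3 SD, set per campaign, cut at about 25% in these data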
Target sequence (O95551 whole entry, looked up): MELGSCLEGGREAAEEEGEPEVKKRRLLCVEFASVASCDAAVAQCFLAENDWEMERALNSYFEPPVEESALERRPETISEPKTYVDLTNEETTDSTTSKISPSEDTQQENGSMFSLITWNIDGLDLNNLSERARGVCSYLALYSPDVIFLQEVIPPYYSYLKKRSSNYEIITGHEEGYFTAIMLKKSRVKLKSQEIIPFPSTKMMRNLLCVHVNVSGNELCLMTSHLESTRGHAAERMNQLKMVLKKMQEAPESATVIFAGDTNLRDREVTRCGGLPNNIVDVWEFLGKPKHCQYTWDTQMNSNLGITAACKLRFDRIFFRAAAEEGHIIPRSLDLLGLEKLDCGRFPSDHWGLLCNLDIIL
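Test system: Human TDP2 enzyme | Reagent: 5 mM T5PNP | Compound dosing: 12.8 µM single point, 1% DMSO | Incubation: Enzyme reaction with compound for 2 h at 37 °C | Technique: p-Nitrophenol epi absorbance | Read-out: % inhibition relative to enzyme-containing and enzyme-free wells | Benchmarks: High control without enzyme, low control DMSO plus TDP2 | Replicates: Singlicate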
TCR-CD3 inh = inhibitors of human TCR-CD3 interaction. TAMRA-labeled TCR probe fluorescence, biochemical. AID 651800. inhibition, % at 9.4 µM. 0.37% of 360,000 active; in the data active = inhibition above about 19%;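 note: recombinant mutant TCR 2C K166C tagged with TAMRA read by polarization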
SIAE inh = blocks human sialic acid acetylesterase; AID 1053197; 0.69% of 370,000 active; Q9HAT2; inhibition, % at 9.66 µM; SIAE FP-Rh probe binding, fluorescence polarization;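 active = inhibition above a cutoff: mean of compounds within the control limits plus 3 SD of those, cut at about 17% in these data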
LEDGF integ inh = blocks HIV-1 LEDGF/p75-dependent DNA integration; 0.64% of 370,000 active; TR-FRET IN-LEDGF/p75 DNA integration, Eu/Cy5; inhibition, % at 3.7 µM;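 active = inhibition above the screen-wide mean plus 3 SD, cut at about 13% in these data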;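 note: signal is the Cy5 over europium emission ratio at 671 and 618 nm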
SIAE inh conf = human SIAE inhibition, confirmation | shares compounds with SIAE inh | SIAE FP-Rh activity-based probe, fluorescence polarization | 13% of 2,300 active | inhibition, % at 9.66 µM | AID 1117263;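 active = mean inhibition of the replicates above the hit cutoff set in the primary screen, cut at about 17% in these data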;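 note: inhibitors lower polarization as more probe stays unbound to SIAE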
Numbers stand for hits; i = inactive; nt = no result shown.

SMILES	ABHD4 inh	HTRA1 inhibitor	TDP2 absorb	TCR-CD3 inh	SIAE inh	LEDGF integ inh	SIAE inh conf
O=C(CN1C(=O)C2C3C=CC(C3)C2C1=O)OCC(=O)c1ccc(Br)cc1 (configuration not stated)	i	i	i	i	i	i	nt
Oc1ccc(C(=S)N2CCCCCC2)cc1	i	i	i	i	22.9	i	i
N#Cc1ccc(/C=C2\CC3(OC(=O)C4CCCC4)CCCN2C3)cc1 (configuration not stated)	i	nt	i	nt	23	i	i
Cc1cccc(N=C2NC(=O)S/C2=C\c2ccco2)c1	i	i	i	i	i	i	nt
COc1cc(/C=N/Nc2nc(-c3ccc(S(=O)(=O)N(C)C)cc3)cs2)ccc1O	i	i	i	i	17	i	i
COc1ccc(C(=O)Nc2cc(OC)c(NC(=O)Nc3ccccc3)cc2OC)cc1	i	i	i	i	22.8	i	i
COc1ccc(NC(=O)Cc2ccsc2)c(OC)c1	i	i	i	i	18	i	i
CN(CC(=O)Nc1cccc(F)c1)C(=O)c1ccc(OCc2ccccc2)cc1	i	i	i	i	i	i	nt
Cc1ccccc1-c1ccc2c(c1)[C@@H]1C[C@H](N(C)S(=O)(=O)c3ccc(Cl)cc3)[C@H]([C@H](C)O)CN1CC2	i	nt	i	i	i	i	nt
COc1ccc(C(=O)NNS(=O)(=O)c2ccc(OC)cc2)cc1	i	i	i	i	i	i	nt
CN(C)c1ccc(NC(=O)c2cn(-c3ccccc3)nc2-c2cccs2)cc1	i	i	i	i	24.8	i	18.6
CC1(C)CC(=O)C2=C(C1)OC(N)=C(C#N)C2c1cccs1 (configuration not stated)	i	i	i	i	i	i	nt
COc1ccc(C(=O)Nc2c(N)nc(SCC(=O)Nc3ccc(NC(C)=O)cc3)[nH]c2=O)cc1OC	i	i	i	i	18.1	i	i
CC(=O)c1ccc(N2CCN(c3ccccc3O)CC2)c([N+](=O)[O-])c1	i	i	i	i	31	i	i
CC1=NN(c2ccccc2)C(=O)C1/C=C1/NC(=S)NC1=O (configuration not stated)	i	nt	i	i	i	i	nt
COc1ccc(N2CCN(C(=O)c3cccc(S(=O)(=O)N4CCc5ccccc54)c3)CC2)cc1	i	i	i	i	90.4	i	i
O=C(Nc1ccc2ccccc2c1)c1ccccc1[N+](=O)[O-]	i	i	i	i	i	i	nt
Cc1ccc(S(=O)(=O)N(CC(=O)NCc2ccncc2)Cc2ccc(F)cc2)cc1	i	i	i	i	i	i	nt
CCCCNc1cccc2c1S(=O)(=O)N[C@H](CC(C)C)CO2	i	nt	i	i	i	i	nt
CC(C)Cc1nnc(NS(=O)(=O)c2ccc(Cl)cc2)s1	i	i	i	i	27	i	i
O=C(Nc1ccc2ccccc2c1)c1cccc([N+](=O)[O-])c1	i	i	i	i	29	i	i
COc1ccc(Cl)cc1NC(=O)CN(C)C(=O)c1cc2c(s1)CCCC2	i	i	i	i	i	i	nt
CC(=O)C1=C(C)NC(=S)NC1c1ccc(F)cc1 (configuration not stated)	i	nt	i	i	i	i	nt
S=C(Nc1ccccc1Cl)Nc1ccc(Cl)cc1Cl	i	i	i	i	i	i	nt
Clc1ccc(N2COC3c4cccc5cccc(c45)C32)cc1 (configuration not stated)	i	i	i	i	i	i	nt
SMILES	ABHD4 inh	HTRA1 inhibitor	TDP2 absorb	TCR-CD3 inh	SIAE inh	LEDGF integ inh	SIAE inh conf
CC(C)NC(=S)Nc1ccc2cn[nH]c2c1	i	i	i	i	19	i	i
CCOC(=O)N1CCN(C(=O)C[C@H]2C[C@@]3(C(=O)OC)C(=C[C@H](C(C)C)O[C@@H]3C3CC3)N(Cc3ccc4c(c3)OCO4)C2=O)CC1	i	nt	i	nt	i	i	nt
CC(=O)NNC(=O)CCn1c2c(c3ccccc31)CCCC2	i	i	i	i	20	i	i
O=C1/C(=C\c2ccco2)SC(=S)N1c1ccc(O)cc1	i	i	i	i	i	i	nt
COC(=O)C1=NN(C(=O)c2cccc(Cl)c2)C(O)(C(C)(C)C)C1 (configuration not stated)	i	i	i	i	24	i	i
O=C(OC12CCCN(C1)/C(=C/c1ccc(Cl)cc1)C2)C1CCCCC1 (configuration not stated)	i	nt	i	nt	18	i	i
COC(=O)[C@]12C[C@H](CC(=O)NCCC(C)C)C(=O)N(Cc3ccco3)C1=C[C@H](C(C)C)O[C@@H]2C1CC1	i	nt	i	nt	i	i	nt
CN(C)c1cccc2c(S(=O)(=O)NC(=O)[C@H]3O[C@@H](n4ccc(=O)[nH]c4=O)[C@H](O)[C@@H]3O)cccc12	i	nt	i	i	36	i	46
CC1=C(C(=O)Nc2ccc(C)cc2)C(c2ccco2)NC(=O)N1 (configuration not stated)	i	i	i	i	23	i	i
CCN(CC)c1cccc(OCC(=O)N2c3ccccc3CC2C)c1 (configuration not stated)	i	i	i	i	i	i	nt
O=C(O)CSCC(=O)N1CCN(S(=O)(=O)c2ccccc2)CC1	i	i	i	i	21	i	i
COc1ccc(S(=O)(=O)Oc2ccc3ccccc3c2)cc1	i	i	i	i	i	i	nt
CCOC(=O)CN1CC23C=CC(O2)C(C(=O)Nc2cc(OC)ccc2OC)C3C1=O (configuration not stated)	i	i	i	i	17.5	i	i
Cc1ccccc1S(=O)(=O)N(C)C[C@H]1OCc2cnnn2CCCC(=O)N([C@H](C)CO)C[C@@H]1C	i	nt	i	i	i	i	nt
C(#Cc1c(-c2ccsc2)sc2ccccc12)c1ccsc1	i	i	i	i	i	i	nt
COC(=O)c1ccccc1NC(=O)c1onc(C)c1Cl	i	i	i	i	i	i	nt
CCOc1ccc(OCC)c(NC(=O)Nc2ccc3c(c2)N(C)C(=O)CS3)c1	i	i	i	i	22	i	i
COc1ccc(/C=C2\CC3(OC(=O)C4CCCCC4)CCCN2C3)cc1 (configuration not stated)	i	nt	i	nt	i	i	nt
COc1cccc(NC(=O)N2CCCC2)c1	i	i	i	i	19	i	i
CCO/C=C/C(O)(CNC(=O)c1ccc(C(C)(C)C)cc1)C(F)(F)F (configuration not stated)	i	i	i	i	59.6	i	i
CCOc1ccc(OCCOC(=O)CN(C)S(=O)(=O)c2ccc(NC(C)=O)cc2)cc1	i	i	i	i	20.1	i	i
CCOC(=O)c1c(C)sc2c1N(C(=O)CN(CC)CC)c1ccccc1S2	i	i	i	i	17	i	i
COc1ccc(C/C(C)=N/NC(=O)c2cccnc2)cc1	i	i	i	i	18	i	i
CSc1nnc(C)c(/C=C/NOCc2ccc(Cl)cc2)n1	i	i	i	i	18	i	i
CN(C)C(CNC(=O)c1sc2ccccc2c1Cl)c1ccco1 (configuration not stated)	i	i	i	i	i	i	nt
CCOC(=O)N1CCN(C(=O)C[C@H]2C[C@@]3(C(=O)OC)C(=C[C@H](C(C)(C)C)O[C@@H]3C)N(CCc3ccc(OC)c(OC)c3)C2=O)CC1	i	nt	i	nt	i	i	nt
